Assay outcomes (PubChem)
In the library only some 1.9% were active in any assay of this set; here they are far more common.
PLCg1 inh – PLC-gamma1 enzyme inhibitors, primary screen, biochemical, fluorescence, purified enzyme; 1-phosphatidylinositol 4,5-bisphosphate phosphodiesterase gamma-1 (Homo sapiens), P19174; fluorogenic substrate; inhibition, % at 12.2 µM; 370,000 compounds, 0.84% hits; in the data active means inhibition above about 9.5%
sPLA2-III inh – human group III sPLA2 inhibitors, primary screen, biochemical, QFRET, BODIPY PC-A2 liposome substrate; Group 3 secretory phospholipase A2 (Homo sapiens), Q9NZ20; QFRET BODIPY PC-A2 liposome hydrolysis, fluorescence; inhibition, % at 12.2 µM; 370,000 compounds, 0.56% hits; AID 743126, 2013;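 active means inhibition above mean plus 3 SD of compounds lying within the high and low control bounds, cut at about 19% in these data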;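 further: 0% = median of test compound wells and 100% = no enzyme DMSO wells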
Target sequence (Q9NZ20 whole entry, looked up): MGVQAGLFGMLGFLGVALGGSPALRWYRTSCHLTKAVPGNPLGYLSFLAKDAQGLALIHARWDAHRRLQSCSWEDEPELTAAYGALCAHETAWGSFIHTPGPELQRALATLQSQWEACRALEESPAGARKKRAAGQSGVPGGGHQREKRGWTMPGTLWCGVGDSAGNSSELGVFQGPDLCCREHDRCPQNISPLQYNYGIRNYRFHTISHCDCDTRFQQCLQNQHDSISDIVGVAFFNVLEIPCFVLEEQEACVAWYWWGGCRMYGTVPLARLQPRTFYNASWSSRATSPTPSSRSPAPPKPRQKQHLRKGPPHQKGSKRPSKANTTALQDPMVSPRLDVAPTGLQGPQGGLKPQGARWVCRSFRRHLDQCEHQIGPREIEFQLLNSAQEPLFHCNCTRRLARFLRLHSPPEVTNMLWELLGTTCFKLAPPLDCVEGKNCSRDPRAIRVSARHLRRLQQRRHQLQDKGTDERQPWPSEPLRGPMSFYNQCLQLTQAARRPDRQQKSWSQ
Tb MetRS inh – T. brucei MetRS inhibitors, primary screen, biochemical, luminescence. methionyl-tRNA synthetase (Trypanosoma brucei brucei). purified T. brucei MetRS, ATP depletion, Kinase-Glo luminescence. inhibition, % at 11.9 µM. 360,000 compounds, 0.4% hits;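 active means inhibition above a per-plate cutoff of the control wells' mean inhibition plus 3 SD, cut at about 5.5% in these data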;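 further: 0% = DMSO wells median and 100% = median of wells with control inhibitor compound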
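Material: T. brucei methionyl-tRNA synthetase, purified; reagent: substrates ATP, L-methionine and bulk Escherichia coli tRNA; dosing: 11.9 µM single point; timing: 15 min plus 2 h at 25 °C; detection: luminescence of leftover ATP; evaluation: % inhibition; control set: DMSO-only wells as low control; replicates: singlicate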
PLCb3 inh – human PLC-beta3 inhibitors, primary screen, biochemical, fluorescence | 1-phosphatidylinositol 4,5-bisphosphate phosphodiesterase beta-3 (Homo sapiens), Q01970 | Purified PLC-beta3, fluorogenic substrate | inhibition, % at 12.2 µM | 370,000 compounds, 0.18% hits | AID 720704, 2013; in the data active means inhibition above about 11%;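 further: 0% = median of compound wells on plate and 100% = full blocker control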
hGIII sPLA2 conf – human group III sPLA2 inhibitors, confirmation, biochemical, QFRET, triplicate. shares compounds with sPLA2-III inh. recombinant hGIII-sPLA2, BODIPY PC-A2 QFRET fluorescence. inhibition, % at 12.2 µM. 2,000 compounds, 34% hits. AID 743280, 2014;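 active means mean inhibition across triplicates above the hit cutoff set in the earlier primary screen, cut at about 19% in these data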;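 further: 0% = enzyme with DMSO and 100% = DMSO wells lacking enzyme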
535nm interf – 535nm fluorescence optical interference, confirmation, artefact control for HGIII-sPLA2 inhibitor project, biochemical, QFRET. shares compounds with sPLA2-III inh. inhibition, % at 12.2 µM. BODIPY FL product fluorescence interference. AID 743282, 2014. 2,000 compounds, 8.5% hits;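 active means average inhibition above the solvent-only control mean plus 3 SD, cut at about 6% in these data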;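 further: 0% = DMSO with substrate plus product and 100% = DMSO with substrate alone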
535nm interf DR – 535nm fluorescence optical interference, dose response, artefact control for HGIII-sPLA2 inhibitor project, biochemical, QFRET; BODIPY FL product fluorescence interference, cell-free; shares compounds with sPLA2-III inh; IC50, µM; 240 tested, under 10 active;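 active means IC50 at or below 10 µM; inactive means IC50 above 10 µM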
* hit, by the source's call; / = not tested or not shown.

SMILES	PLCg1 inh	sPLA2-III inh	Tb MetRS inh	PLCb3 inh	hGIII sPLA2 conf	535nm interf	others
Cc1ccc(/C=N/n2c(C3CCCCC3)n[nH]c2=S)s1	0	22*	-1	-3	16	2
C(=N\N=C\c1ccncc1)/c1ccncc1	1	3	0	1	/	/
COC(=O)[C@]12C[C@H](CC(=O)N3CCN(C(=O)C4CC4)CC3)C(=O)N(CCC3=CCCCC3)C1=C[C@H](COCc1ccccc1)O[C@@H]2C	2	-7	/	1	/	/
CCCC[C@H]1C2CC(OC(=O)Nc3cccc(Br)c3)C(C2)[C@H]2CCCCN21 (stereo not given in full)	0	-6	/	-6	/	/
CCOC(=O)c1sc(NC(=S)NC(=O)c2ccc(OC)cc2)nc1C	-1	3	-1	-7	/	/
Nc1ccc2c(c1)C(=O)c1cc(Cl)c(Cl)cc1-2	0	31*	0	0	35*	14*
Cc1c(Cl)c(C(=O)NNC(=S)Nc2ccccc2)nn1C	-2	29*	1	1	46*	0	535nm interf DR=>122
Cc1cccc(C(=O)NNC(=S)NC(=O)c2ccccc2)c1	-1	23*	1	-10	36*	-5	535nm interf DR=>122
CCCCCCC12C(=Cc3cc4c(cc31)OCCO4)c1cc(OC)c(OC)cc1C(CC(=O)NCc1ccccc1)N2C(=O)OC (stereo not given)	-24	-5	/	-29	/	/
CCCCN(C)C(=O)c1ccc2c(c1)NC(=O)C(C)(C)O2	0	3	/	-2	/	/
COC(=O)C1CN(CC(C)C)CCS(=O)(=O)N1Cc1ccc(Cl)cc1 (stereo not given)	1	6	/	4	/	/
FC(F)(F)c1cc(CNC2CCC23CCCCC3)ccc1Cl (stereo not given)	1	3	/	4	/	/
CC[n+]1c(/C=C/c2ccc(N(C)C)cc2)ccc2ccccc21	0	25*	-3	2	43*	-14	535nm interf DR=>122
Cc1cc(C(=O)Nc2ccccc2N2CCOCC2)no1	2	0	0	-5	/	/
CCn1c(COc2ccccc2C)nnc1SCC(=O)N1CCC(C)CC1	-5	-3	-1	2	/	/
Cc1ccc(NC(=S)NNC(=O)CSc2nc3ccccc3c(=O)n2-c2ccc(C)cc2)cc1	2	28*	0	0	24*	4
O=C1c2ccccc2C(=O)c2c1ccc1c(=O)n(-c3ccccc3)[nH]c21	4	26*	-1	-4	20*	-2
CCNC(=O)CSc1nc2ccccc2c(=O)n1-c1cccc(OC)c1	-1	7	-1	5	/	/
COCCn1c(SCC(=O)NCC2CCCO2)nc2c(c1=O)SC(C)C2 (stereo not given)	4	20*	3	-1	3	-7
O=C(CNC1CCCC1)Nc1cc(Cl)ccc1[N+](=O)[O-]	3	21*	-1	-5	14	-5
CCOC(=O)c1cnc2ccc(OCC)cc2c1NCc1ccccc1OC	-6	24*	0	-5	-17	-25
S=c1[nH]nc(CCc2ccccc2)n1-c1ccc(Cl)cc1	2	24*	0	5	32*	3	535nm interf DR=>122
O=C1C=CC(=O)N1c1ccc2c(c1)C(NC(=O)C(F)(F)F)c1ccccc1-2 (stereo not given)	-4	19*	0	-4	4	-4
CC(=O)Nc1ccc(S(=O)(=O)Nc2ccc(Cl)nn2)cc1	-2	8	0	0	/	/
CCOc1ccccc1NC(=S)Nc1ncccc1C	1	23*	0	0	8	-3
CCOC(=O)[C@@]12CCC3=C1N(CCC3)C(=O)[C@H](CC(=O)N1CCSCC1)C2	0	5	/	2	/	/
CS/C(N)=N/N=C/c1c(O)ccc2ccccc12	-26	23*	0	-40	28*	0
Cn1c(=O)c2c(ncn2CC(=O)OCC(=O)Nc2ccccc2Cl)n(C)c1=O	1	3	0	2	/	/
